Reference: ChEMBL document CHEMBL3616447, “Identification of novel PARP-1 inhibitors: Drug design, synthesis and biological evaluation” (Bioorg Med Chem Lett, 2015)
pIC50: −log10 of the molar value.

Columns and labels:
[1] = molecular target: Poly [ADP-ribose] polymerase 1 (Homo sapiens, UniProt P09874); assay: Inhibition of PARP1 (unknown origin)
MCF7 = assay: Anticancer activity against human MCF7 cells after 96 hrs by MTT assay; assay type: functional; conditions: MCF7, 96 h
In short: (§1)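 Human breast cancer lines: MCF-7 (wild type) and MDA-MB-436 (naturally carrying BRCA1 mutations, BRCA1-deficient). Cytotoxicity reported as CC50 in μM.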

[2] = Anticancer activity against human BRCA1-deficient MDA-MB-436 cells after 96 hrs by MTT assay; assay type: functional; conditions: MDA-MB-436, 96 h; in short: as §1

Chain of Poly [ADP-ribose] polymerase 1 (P09874 whole entry): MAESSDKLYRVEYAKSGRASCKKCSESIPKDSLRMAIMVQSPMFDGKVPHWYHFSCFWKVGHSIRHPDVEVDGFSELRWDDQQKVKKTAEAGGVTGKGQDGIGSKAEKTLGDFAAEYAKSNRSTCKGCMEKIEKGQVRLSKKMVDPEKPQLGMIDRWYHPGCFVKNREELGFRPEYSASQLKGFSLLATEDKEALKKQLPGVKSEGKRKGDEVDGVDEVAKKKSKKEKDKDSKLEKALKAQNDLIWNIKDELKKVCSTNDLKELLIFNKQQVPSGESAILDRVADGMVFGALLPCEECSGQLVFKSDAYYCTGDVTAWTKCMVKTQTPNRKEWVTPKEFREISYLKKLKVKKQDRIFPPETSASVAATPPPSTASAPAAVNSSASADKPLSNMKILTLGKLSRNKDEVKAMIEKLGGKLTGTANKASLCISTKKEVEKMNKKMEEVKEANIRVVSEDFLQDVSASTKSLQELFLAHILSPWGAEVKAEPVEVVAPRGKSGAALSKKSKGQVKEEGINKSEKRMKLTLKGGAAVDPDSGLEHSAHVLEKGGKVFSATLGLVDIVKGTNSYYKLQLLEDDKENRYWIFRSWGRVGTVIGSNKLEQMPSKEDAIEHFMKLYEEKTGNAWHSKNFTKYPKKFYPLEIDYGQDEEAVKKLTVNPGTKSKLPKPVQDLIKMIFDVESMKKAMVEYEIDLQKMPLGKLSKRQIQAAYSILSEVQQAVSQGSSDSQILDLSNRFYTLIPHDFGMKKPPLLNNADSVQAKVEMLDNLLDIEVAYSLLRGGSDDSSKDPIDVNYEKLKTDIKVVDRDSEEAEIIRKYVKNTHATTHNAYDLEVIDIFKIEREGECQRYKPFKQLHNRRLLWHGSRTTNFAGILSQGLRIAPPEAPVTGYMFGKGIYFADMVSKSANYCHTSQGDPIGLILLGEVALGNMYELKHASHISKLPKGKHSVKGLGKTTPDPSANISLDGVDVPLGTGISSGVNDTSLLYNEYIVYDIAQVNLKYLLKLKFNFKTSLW

Structure (SMILES)	pIC50 [1]	CC50 (MCF7) [µM]	CC50 [2] [µM]
CC(C)NCc1ccc(-c2[nH]c3cccc4c3c2C(=O)NNC4=O)cc1	4.95	40.7	55.7
CNCc1ccc(-c2cc3c4c(c[nH]c4c2)C(=O)NNC3=O)cc1		1240	
CCCNCc1ccc(-c2cc3c4c(c[nH]c4c2)C(=O)NNC3=O)cc1	6.86	5560	112
CCCCNCc1ccc(-c2[nH]c3cccc4c3c2C(=O)NNC4=O)cc1	6.60	18	18.9
CCCNCc1ccc(-c2[nH]c3cccc4c3c2C(=O)NNC4=O)cc1		101	
CNCc1ccc(-c2[nH]c3cccc4c3c2C(=O)NNC4=O)cc1	5.57	83.1	11.3
CC(C)NCc1ccc(-c2cc3c4c(c[nH]c4c2)C(=O)NNC3=O)cc1	6.33	1920	105
CNCc1ccc(-c2[nH]c3cc(F)cc4c3c2CCNC4=O)cc1 [RUCAPARIB]		19.5	3

Now from value to molecule, other results behind:

pIC50 [1]	Structure (SMILES)	CC50 (MCF7) [µM]	CC50 [2] [µM]
7.45	CCCCNCc1ccc(-c2cc3c4c(c[nH]c4c2)C(=O)NNC3=O)cc1	237	68.8
8.18	CNCc1ccc(-c2[nH]c3cc(F)cc4c3c2C(=O)NNC4=O)cc1	65.3	56.2
8.62	CCCCNCc1ccc(-c2[nH]c3cc(F)cc4c3c2C(=O)NNC4=O)cc1		114
8.46	CCCNCc1ccc(-c2[nH]c3cc(F)cc4c3c2C(=O)NNC4=O)cc1	25.9	5.45
